14 compounds from ChEMBL document CHEMBL2311362, “Fragment-based discovery of novel and selective mPGES-1 inhibitors Part 1: identification of sulfonamido-1,2,3-triazole-4,5-dicarboxylic acid” (Bioorg Med Chem Lett, 2013) can be followed below.

As a reminder, the pIC50 is the negative decadic logarithm of the IC50, by convention in mol/L. Low values mean a large IC50, high ones a small IC50. As a reminder, the inhibition is how much of the control response was suppressed.

SMILES strings stand for the structures. pIC50: −log10 of the molar value. The source made the active and inactive calls. The calls are words filed in the database; no cut-off is given here.

The target in one assay is T1, Prostaglandin E synthase (Homo sapiens, UniProt O14684).
T1 sequence (O14684 whole entry): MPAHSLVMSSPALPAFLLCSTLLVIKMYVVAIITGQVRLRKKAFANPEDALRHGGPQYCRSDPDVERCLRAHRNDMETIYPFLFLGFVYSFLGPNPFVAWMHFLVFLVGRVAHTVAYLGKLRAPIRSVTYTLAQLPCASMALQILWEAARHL
Nature of the assay: Inhibition of mPGES1 (unknown origin) using PGH2 as substrate incubated for 30 mins prior to substrate addition by PGH2-coupled spectrophotometric analysis. In outline:
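Two-enzyme coupled assay. 110 nM mPGES-1 and 220 nM 15-PGDH in 200 µL buffer (50 mM Tris-HCl pH 7.5, 50 µM PMA, 2 mM reduced glutathione, 1 mM NAD+, 0.1 mM DTT), compound added in 1 µL DMSO, preincubated 30 min. Started with cold PGH2 (14 µM final). NADH read by fluorescence, excitation 340 nm, emission 468 nm. IC50 from varying concentrations.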

Assay [1] is described as follows: Inhibition of rat mPGES1 expressed in CHOK21 cells using [3H]PGH2 as substrate by radio-HPLC analysis. Type of assay: cell-based.
The target of assay [2] is T2, Prostaglandin E synthase (Homo sapiens) (UniProt O14684).
T2 sequence (whole entry): T1 sequence (O14684 whole entry)
Nature of the assay: Ratio of MK886 IC50 to compound IC50 for mPGES1 (unknown origin).

For assay [3], the target named is T2, Prostaglandin E synthase (Homo sapiens). Put plainly: Inhibition of human recombinant mPGES1 using PGH2 as substrate at 10 uM incubated for 5 mins prior to substrate addition measured after 5 mins by HPLC analysis. Summed up: (§1)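 mPGES-1 inhibition measured at 10 µM test compound, run with and without 0.1% Triton X-100, following a previously published protocol. Reported as % inhibition.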

The nature of assay [4]: Selectivity index, ratio of IC50 for ovine COX1 to IC50 for mPGES1 (unknown origin).
Assay [5] deals with T3, Prostaglandin G/H synthase 1 (Ovis aries) (UniProt P05979).
T3 sequence (whole entry): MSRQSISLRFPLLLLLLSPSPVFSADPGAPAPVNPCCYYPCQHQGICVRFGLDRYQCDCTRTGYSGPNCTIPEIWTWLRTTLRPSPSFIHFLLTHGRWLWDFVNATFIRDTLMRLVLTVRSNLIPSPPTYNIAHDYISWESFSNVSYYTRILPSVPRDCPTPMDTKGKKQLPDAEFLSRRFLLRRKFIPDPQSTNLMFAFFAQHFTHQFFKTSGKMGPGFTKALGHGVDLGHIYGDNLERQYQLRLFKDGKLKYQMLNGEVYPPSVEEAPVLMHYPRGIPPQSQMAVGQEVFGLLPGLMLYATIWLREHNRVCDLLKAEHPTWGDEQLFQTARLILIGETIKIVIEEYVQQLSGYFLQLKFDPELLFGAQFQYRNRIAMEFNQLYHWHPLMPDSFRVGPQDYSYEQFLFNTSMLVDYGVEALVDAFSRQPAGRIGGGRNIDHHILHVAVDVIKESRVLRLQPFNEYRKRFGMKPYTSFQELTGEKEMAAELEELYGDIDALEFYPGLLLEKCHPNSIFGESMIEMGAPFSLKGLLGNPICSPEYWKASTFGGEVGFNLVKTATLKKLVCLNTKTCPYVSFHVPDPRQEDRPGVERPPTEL
Put plainly: Inhibition of ovine COX1 using PGH2 as substrate at 1 mM incubated for 10 mins prior to substrate addition measured for 2 mins by enzyme immunoassay. Particulars: in the assay text read “arachidonic acid” for “PGH2”. Summed up: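 COX-1 (purified ovine) or COX-2 (purified human recombinant) preincubated with test compound 10 min at 37 °C, then tested at 1 mM. Prostanoid product quantified by enzyme immunoassay with a broadly specific antibody that binds all major prostaglandins (COX inhibitor screening kit).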

The target in assay [6] is T4, Prostaglandin G/H synthase 2 (Homo sapiens) (UniProt P35354).
T4 sequence (whole entry): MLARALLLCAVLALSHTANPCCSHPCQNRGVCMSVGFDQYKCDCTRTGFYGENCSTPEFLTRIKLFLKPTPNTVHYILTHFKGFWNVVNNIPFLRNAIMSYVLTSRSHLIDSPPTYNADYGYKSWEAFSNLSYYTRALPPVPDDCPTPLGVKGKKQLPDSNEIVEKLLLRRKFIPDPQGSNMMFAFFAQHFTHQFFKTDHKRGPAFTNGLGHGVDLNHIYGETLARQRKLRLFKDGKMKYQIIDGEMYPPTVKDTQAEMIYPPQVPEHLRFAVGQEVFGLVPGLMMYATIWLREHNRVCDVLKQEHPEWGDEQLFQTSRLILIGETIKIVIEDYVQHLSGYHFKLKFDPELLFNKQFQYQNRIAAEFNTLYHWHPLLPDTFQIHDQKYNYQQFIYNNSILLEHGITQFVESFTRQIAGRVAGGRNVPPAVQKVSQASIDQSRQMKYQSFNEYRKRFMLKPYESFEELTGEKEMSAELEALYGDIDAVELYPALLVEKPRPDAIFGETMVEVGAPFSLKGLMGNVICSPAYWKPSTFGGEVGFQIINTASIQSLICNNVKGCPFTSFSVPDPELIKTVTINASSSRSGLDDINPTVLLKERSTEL
Nature of the assay: Inhibition of human recombinant COX2 using arachidonic acid as substrate at 1 mM incubated for 10 mins prior to substrate addition measured for 2 mins by enzyme immunoassay.

The target of assay [7] is T2, Prostaglandin E synthase (Homo sapiens). Put plainly: Inhibition of human recombinant mPGES1 using PGH2 as substrate at 10 uM incubated for 5 mins prior to substrate addition measured after 5 mins by HPLC analysis in presence of triton-X-100. In outline:
as §1

Consider `COC(=O)c1nnn(CCNS(=O)(=O)c2ccccc2)c1C(=O)OC`, for which the pIC50 on Prostaglandin E synthase was 4.89.

In turn, `O=C(O)c1nnn(CCNS(=O)(=O)c2cccc(C(F)(F)F)c2)c1C(=O)O` had a pIC50 against Prostaglandin E synthase of 5.36.

In assay [1], `CC(C)c1ccc2c(c1)c(SC(C)(C)C)c(CC(C)(C)C(=O)O)n2Cc1ccc(Cl)cc1` had a pIC50 of 5.49.

Regarding `CCCN(CCn1nnc(C(=O)O)c1C(=O)O)S(=O)(=O)c1ccc(C)cc1`, at Prostaglandin E synthase, the pIC50 is 5.42.

`Cc1ccc(S(=O)(=O)NCCn2nnc(C(=O)O)c2C(=O)O)cc1`: the pIC50 against Prostaglandin E synthase was 5.38.

Turning to `NC(=O)c1nnn(CCNS(=O)(=O)c2ccccc2)c1C(N)=O`, the negative logarithm of the IC50 (pIC50) on Prostaglandin E synthase was 4.63.

On Prostaglandin E synthase, `CN(CCn1nnc(C(=O)O)c1C(=O)O)S(=O)(=O)c1ccccc1` gave a pIC50 of 5.40.

As to `CS(=O)(=O)NCCn1nnc(C(=O)O)c1C(=O)O`, the pIC50 against Prostaglandin E synthase was 4.99.

At Prostaglandin E synthase, `O=C(O)c1nnn(CCNS(=O)(=O)c2ccccc2C(F)(F)F)c1C(=O)O` showed a pIC50 of 5.48.

As to `Cc1ccc(S(=O)(=O)NCn2nnc(C(=O)O)c2C(=O)O)cc1`, the pIC50 at Prostaglandin E synthase was 5.16.

Regarding `O=C(O)c1nnn(CCN(c2ccccc2)S(=O)(=O)c2ccccc2)c1C(=O)O`, the Ratio IC50 was 3.5 in assay [2] and 1000 in assay [4]. Moreover, the inhibition in assay [3] was 69.1%; in assay [5], 50%; in assay [7], 18.1%. Moreover, in assay [6], the inhibition entry was “inactive”. This compound also gave a pIC50 on Prostaglandin E synthase of 5.96.

Compound `Cc1ccc(S(=O)(=O)NCCCn2nnc(C(=O)O)c2C(=O)O)cc1` gave a pIC50 on Prostaglandin E synthase of 5.20.

The compound `O=C(O)c1nnn(CCNS(=O)(=O)c2ccccc2)c1C(=O)O` gave a pIC50 against Prostaglandin E synthase of 5.39.

`CCS(=O)(=O)NCCn1nnc(C(=O)O)c1C(=O)O` gave a pIC50 against Prostaglandin E synthase of 5.01.
